≈ marks a conversion by molar mass, not a printed value. Calls of active or inactive are those of the source. The calls are words filed in the database; no cut-off is given here.
Columns and labels:
[1] = system: Mycobacterium tuberculosis; experiment: Antimycobacterial activity against Mycobacterium tuberculosis H37Rv after 5 days by standard microdilution method; format: functional; conditions: 120 h
[2] = target: Cytochrome P450 3A4 (Homo sapiens, UniProt P08684); experiment: Inhibition of CYP3A4 (unknown origin); format: ADME
Cytochrome P450 3A4, sequence (P08684 whole entry, canonical isoform): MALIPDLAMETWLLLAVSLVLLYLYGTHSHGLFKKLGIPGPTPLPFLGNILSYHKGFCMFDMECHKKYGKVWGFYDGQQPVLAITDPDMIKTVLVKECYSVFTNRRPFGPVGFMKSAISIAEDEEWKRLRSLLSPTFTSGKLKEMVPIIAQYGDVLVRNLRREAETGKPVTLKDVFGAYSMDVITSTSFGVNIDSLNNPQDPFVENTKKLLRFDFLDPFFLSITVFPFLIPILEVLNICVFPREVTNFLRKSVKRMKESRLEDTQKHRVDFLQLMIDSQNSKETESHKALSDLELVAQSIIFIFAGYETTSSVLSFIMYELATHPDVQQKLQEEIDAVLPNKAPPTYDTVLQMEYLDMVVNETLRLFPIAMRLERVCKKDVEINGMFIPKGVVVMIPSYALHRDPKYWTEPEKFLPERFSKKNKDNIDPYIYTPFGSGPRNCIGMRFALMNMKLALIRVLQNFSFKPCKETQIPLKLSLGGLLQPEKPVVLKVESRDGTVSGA
Procedure, shortened: (§1)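 CYP inhibition IC50 measured on isoforms CYP3A4, CYP2D6, CYP2C9, CYP2C19 and CYP1A2.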

[3] = target: T1, Cytochrome P450 1A2 (Homo sapiens, UniProt P05177); experiment: Inhibition of CYP1A2 (unknown origin); format: ADME; procedure, shortened: as §1
T1 sequence (P05177 whole entry): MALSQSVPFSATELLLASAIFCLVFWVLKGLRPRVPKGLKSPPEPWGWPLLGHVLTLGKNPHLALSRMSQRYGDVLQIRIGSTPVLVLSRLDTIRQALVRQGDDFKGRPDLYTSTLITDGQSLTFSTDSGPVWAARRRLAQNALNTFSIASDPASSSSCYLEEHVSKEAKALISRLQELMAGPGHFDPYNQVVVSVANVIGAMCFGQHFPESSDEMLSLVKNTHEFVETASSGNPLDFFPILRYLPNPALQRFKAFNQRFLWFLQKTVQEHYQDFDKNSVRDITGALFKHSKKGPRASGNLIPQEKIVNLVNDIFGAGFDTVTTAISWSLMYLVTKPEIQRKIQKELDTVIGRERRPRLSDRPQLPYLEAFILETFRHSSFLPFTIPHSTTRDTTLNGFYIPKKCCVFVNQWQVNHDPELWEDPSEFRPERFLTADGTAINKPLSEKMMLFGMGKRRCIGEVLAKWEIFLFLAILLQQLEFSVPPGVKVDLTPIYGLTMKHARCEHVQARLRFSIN

[4] = target: Cytochrome P450 2D6 (Homo sapiens, UniProt P10635); experiment: Inhibition of CYP2D6 (unknown origin); format: ADME; procedure, shortened: as §1
Cytochrome P450 2D6, sequence (P10635 whole entry): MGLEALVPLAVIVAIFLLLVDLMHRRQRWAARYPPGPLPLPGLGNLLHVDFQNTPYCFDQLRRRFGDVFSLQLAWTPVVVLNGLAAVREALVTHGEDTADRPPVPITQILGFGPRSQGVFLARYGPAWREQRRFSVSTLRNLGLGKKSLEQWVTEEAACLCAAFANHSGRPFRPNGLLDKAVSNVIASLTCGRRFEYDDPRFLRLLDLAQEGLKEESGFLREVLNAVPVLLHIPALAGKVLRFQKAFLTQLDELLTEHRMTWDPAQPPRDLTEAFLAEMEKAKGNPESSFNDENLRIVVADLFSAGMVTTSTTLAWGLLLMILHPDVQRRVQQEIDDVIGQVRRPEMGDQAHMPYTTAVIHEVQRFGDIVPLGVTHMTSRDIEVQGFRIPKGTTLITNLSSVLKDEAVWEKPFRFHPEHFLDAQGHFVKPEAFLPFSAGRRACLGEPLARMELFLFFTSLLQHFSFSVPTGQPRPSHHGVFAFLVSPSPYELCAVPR

[5] = Inhibition of Mycobacterium smegmatis recombinant DprE1 using farnesylphosphoryl-beta-D-ribofuranose as substrate assessed as conversion of amplex red to resorufin after 30 mins; design: species or system Mycolicibacterium smegmatis
Procedure, shortened: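 Msm DprE1 (thioredoxin-6His fusion of Msm Rv3790) at 75 nM, preincubated 30 min with 10 μM FAD. Buffer: 50 mM glycylglycine pH 8.5, 200 mM potassium glutamate, 0.002% Brij-35, 2% DMSO, 25 °C. Started with 300 μM farnesylphosphoryl-β-D-ribofuranose, 0.01 mg/mL HRP and 50 μM Amplex Red.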

[6] = Intrinsic clearance in rat cryopreserved hepatocytes assessed per 10^6 cells at 1 uM up to 120 mins by LC-MS/MS analysis; format: ADME, cell-based, Hepatocyte; conditions: read-out: CLH
[7] = Fraction unbound in human plasma at 20 uM after 18 hrs by equilibrium dialysis method; format: ADME, cell-free
[8] = Solubility of the compound in 0.1 M phosphate buffer at pH 7.4 after 24 hrs by UV and MS analysis; format: physicochemical
[9] = Cytotoxicity against human A549 cells after 72 hrs by resazurin based fluorescence assay; format: cell-based; conditions: read-out: MIC
Procedure, shortened: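 Cytotoxicity read as MMIC, the MIC on the A549 cell line.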

[10] = target: Cytochrome P450 2C19 (Homo sapiens, UniProt P33261); experiment: Inhibition of CYP2C19 (unknown origin); format: ADME; procedure, shortened: as §1
Cytochrome P450 2C19, sequence (P33261 whole entry): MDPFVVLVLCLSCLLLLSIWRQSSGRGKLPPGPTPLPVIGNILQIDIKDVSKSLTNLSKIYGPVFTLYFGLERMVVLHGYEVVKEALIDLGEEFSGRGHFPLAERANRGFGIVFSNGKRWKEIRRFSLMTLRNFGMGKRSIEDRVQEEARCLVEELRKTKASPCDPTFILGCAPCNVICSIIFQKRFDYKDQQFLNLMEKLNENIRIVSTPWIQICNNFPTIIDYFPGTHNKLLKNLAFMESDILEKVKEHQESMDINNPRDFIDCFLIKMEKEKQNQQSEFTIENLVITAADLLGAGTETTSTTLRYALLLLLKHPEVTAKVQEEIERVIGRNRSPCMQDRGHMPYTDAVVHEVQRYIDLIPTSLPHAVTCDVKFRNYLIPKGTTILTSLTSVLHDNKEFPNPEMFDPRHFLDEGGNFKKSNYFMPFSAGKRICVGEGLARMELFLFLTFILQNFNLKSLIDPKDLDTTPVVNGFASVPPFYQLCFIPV

[11] = Intrinsic clearance in human liver microsomes at 1 uM up to 30 mins by LC-MS/MS analysis; format: ADME; conditions: read-out: CLH
[12] = Permeability of the compound from basolateral to apical side in human Caco2 cells; format: ADME, cell-based; conditions: Caco-2, read-out: permeability
[13] = Solubility of the compound in fed-state simulated intestinal fluid at pH 6.5; format: ADME
[14] = target: Voltage-gated inwardly rectifying potassium channel KCNH2 (Homo sapiens, UniProt Q12809); experiment: Inhibition of human ERG by medium-throughput electrophysiology
Voltage-gated inwardly rectifying potassium channel KCNH2, sequence (Q12809 whole entry): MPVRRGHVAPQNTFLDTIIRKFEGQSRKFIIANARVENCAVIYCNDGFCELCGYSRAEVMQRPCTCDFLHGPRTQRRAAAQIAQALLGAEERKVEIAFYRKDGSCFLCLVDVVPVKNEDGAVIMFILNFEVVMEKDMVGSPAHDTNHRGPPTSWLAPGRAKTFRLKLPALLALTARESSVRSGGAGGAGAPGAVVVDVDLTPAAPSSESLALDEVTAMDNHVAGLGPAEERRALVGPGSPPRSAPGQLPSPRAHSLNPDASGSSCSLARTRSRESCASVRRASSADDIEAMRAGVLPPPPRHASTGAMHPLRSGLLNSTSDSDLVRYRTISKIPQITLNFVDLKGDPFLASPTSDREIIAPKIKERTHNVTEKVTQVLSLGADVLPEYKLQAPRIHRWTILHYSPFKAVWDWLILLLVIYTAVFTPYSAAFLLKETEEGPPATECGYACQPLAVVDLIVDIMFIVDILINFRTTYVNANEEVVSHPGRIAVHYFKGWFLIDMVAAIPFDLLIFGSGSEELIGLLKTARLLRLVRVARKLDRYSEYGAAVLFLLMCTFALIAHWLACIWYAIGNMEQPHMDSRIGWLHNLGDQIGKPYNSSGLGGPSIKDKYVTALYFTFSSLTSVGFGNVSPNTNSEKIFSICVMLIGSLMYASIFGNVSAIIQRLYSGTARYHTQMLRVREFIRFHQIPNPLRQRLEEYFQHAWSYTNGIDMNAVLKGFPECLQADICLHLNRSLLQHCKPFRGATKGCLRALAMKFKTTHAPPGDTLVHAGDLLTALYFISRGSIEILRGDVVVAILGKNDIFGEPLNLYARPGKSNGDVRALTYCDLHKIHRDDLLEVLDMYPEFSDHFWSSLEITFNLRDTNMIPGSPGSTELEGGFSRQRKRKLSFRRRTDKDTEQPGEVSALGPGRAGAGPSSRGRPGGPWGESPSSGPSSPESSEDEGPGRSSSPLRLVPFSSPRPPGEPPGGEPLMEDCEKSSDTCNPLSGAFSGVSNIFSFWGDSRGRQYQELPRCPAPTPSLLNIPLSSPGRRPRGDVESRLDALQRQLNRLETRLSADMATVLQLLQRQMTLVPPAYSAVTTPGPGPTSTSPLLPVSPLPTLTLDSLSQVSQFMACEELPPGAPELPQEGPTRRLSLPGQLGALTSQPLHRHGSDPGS

[15] = Permeability of the compound from apical to basolateral side in human Caco2 cells; format: ADME, cell-based; conditions: Caco-2, read-out: permeability
[16] = target: Cytochrome P450 2C9 (Homo sapiens, UniProt P11712); experiment: Inhibition of CYP2C9 (unknown origin); format: ADME; procedure, shortened: as §1
Cytochrome P450 2C9, sequence (P11712 whole entry): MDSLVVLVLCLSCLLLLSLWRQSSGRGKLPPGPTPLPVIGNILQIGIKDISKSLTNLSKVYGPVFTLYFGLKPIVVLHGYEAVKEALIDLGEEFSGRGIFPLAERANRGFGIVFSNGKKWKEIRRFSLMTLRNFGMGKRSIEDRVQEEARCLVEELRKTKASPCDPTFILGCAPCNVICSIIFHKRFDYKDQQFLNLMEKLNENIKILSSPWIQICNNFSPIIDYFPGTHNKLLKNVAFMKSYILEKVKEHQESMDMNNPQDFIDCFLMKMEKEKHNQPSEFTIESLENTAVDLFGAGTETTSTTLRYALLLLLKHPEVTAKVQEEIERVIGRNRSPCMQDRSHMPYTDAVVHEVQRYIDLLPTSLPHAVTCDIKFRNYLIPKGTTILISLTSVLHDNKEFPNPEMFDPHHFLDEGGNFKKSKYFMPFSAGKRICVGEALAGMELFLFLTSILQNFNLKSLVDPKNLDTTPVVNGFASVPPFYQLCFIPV

[17] = Octanol-water partition coefficient, log D of the compound by shake-flask method; format: physicochemical
[18] = Inhibition of Mycobacterium smegmatis DprE1 Y321H mutant using farnesylphosphoryl-beta-D-ribofuranose as substrate assessed as conversion of amplex red to resorufin after 30 mins; design: species or system Mycolicibacterium smegmatis
Procedure, shortened: (§2)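 Recombinant M. smegmatis DprE1 (thioredoxin-6His fusion), wild type or Y321H, 75 nM. Enzyme was preincubated 30 min in FAD assay mix: 50 mM glycylglycine pH 8.5, 200 mM potassium glutamate, 10 μM FAD, 0.002% Brij-35, 2% DMSO. Reaction was started with 300 μM farnesylphosphoryl-β-D-ribofuranose, 0.01 mg/mL HRP and 50 μM amplex red at 25 °C.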

[19] = system: Mycobacterium tuberculosis; experiment: Antimycobacterial activity against Mycobacterium tuberculosis H37Rv under hypoxic condition after 6 days by resazurin assay; format: functional
[20] = system: Staphylococcus aureus; experiment: Antimicrobial activity against Staphylococcus aureus ARC517 at 100 uM; format: functional, organism-based
Procedure, shortened: (§3)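 Nonmycobacterial panel of Candida albicans, Gram-negative and Gram-positive pathogens.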

[21] = system: Mycobacterium tuberculosis; experiment: Antimycobacterial activity against Mycobacterium tuberculosis over expressing DprE1 after 5 days by standard microdilution method; format: functional; conditions: 120 h
[22] = system: Klebsiella pneumoniae; experiment: Antimicrobial activity against Klebsiella pneumoniae ARC1865 at 100 uM; format: functional, organism-based; procedure, shortened: as §3
[23] = system: Escherichia coli; experiment: Antimicrobial activity against Escherichia coli ARC523 at 100 uM; format: functional, organism-based; procedure, shortened: as §3
[24] = system: Pseudomonas aeruginosa; experiment: Antimicrobial activity against Pseudomonas aeruginosa ARC545 at 100 uM; format: functional, organism-based; procedure, shortened: as §3
[25] = system: Mycolicibacterium smegmatis; experiment: Antimicrobial activity against Mycobacterium smegmatis ATCC 607 at 100 uM; format: functional, organism-based
[26] = system: Escherichia coli; experiment: Antimicrobial activity against Escherichia coli ARC524 at 100 uM; format: functional, organism-based; procedure, shortened: as §3
[27] = system: Haemophilus influenzae; experiment: Antimicrobial activity against Haemophilus influenzae ARC446 at 100 uM; format: functional, organism-based; procedure, shortened: as §3
[28] = system: Streptococcus pneumoniae; experiment: Antimicrobial activity against Streptococcus pneumoniae ARC548 at 100 uM; format: functional, organism-based; procedure, shortened: as §3
[29] = target: T2, Adenosine receptor A1 (Homo sapiens, UniProt P30542); experiment: Inhibition of adenosine A1 receptor (unknown origin)
T2 sequence (P30542 whole entry): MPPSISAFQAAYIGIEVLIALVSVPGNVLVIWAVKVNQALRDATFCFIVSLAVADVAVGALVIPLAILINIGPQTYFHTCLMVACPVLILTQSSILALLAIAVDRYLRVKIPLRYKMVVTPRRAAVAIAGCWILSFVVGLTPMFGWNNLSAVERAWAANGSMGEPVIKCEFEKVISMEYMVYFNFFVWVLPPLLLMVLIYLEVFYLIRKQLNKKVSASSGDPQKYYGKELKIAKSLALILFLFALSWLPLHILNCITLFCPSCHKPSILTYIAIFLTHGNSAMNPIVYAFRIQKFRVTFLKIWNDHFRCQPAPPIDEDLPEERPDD
Procedure, shortened: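 Secondary pharmacology panel of binding, enzyme and functional assays covering 24 molecular targets. Activity recorded as a defined Ki/IC50/EC50.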

[30] = system: Mycolicibacterium smegmatis; experiment: Ratio of IC50 for Mycobacterium smegmatis DprE1 Y321H mutant to IC50 for Mycobacterium smegmatis recombinant wild type DprE1; procedure, shortened: as §2
[31] = system: Mycolicibacterium smegmatis; experiment: Antimicrobial activity against Mycobacterium smegmatis mc2155 at 100 uM; format: functional, organism-based; conditions: str. MC2 155
[32] = system: Haemophilus influenzae; experiment: Antimicrobial activity against Haemophilus influenzae ARC158 at 100 uM; format: functional, organism-based; procedure, shortened: as §3
[33] = system: Pseudomonas aeruginosa; experiment: Antimicrobial activity against Pseudomonas aeruginosa ARC546 at 100 uM; format: functional, organism-based; procedure, shortened: as §3
[34] = system: Candida albicans; experiment: Antimicrobial activity against Candida albicans ARC527 at 100 uM; format: functional, organism-based; procedure, shortened: as §3

SMILES	MIC [1] [µM]	INH [2] [µM]	INH [3] [µM]	INH [4] [µM]	IC50 [5] [µM]	hepatocyte CLint at 1 µM [6] [µL/min/1e6 cells]	fraction unbound at 18 h, 20 µM [7]	solubility at 24 h [8] [µM]	MCC at 72 h [9] [µM]	INH [10] [µM]	microsomal CLint at 1 µM [11] [µL/min/mg]	Papp B→A [12] [×10⁻⁶ cm/s]	solubility [13] [µM]	IC50 [14] [µM]	Papp A→B [15] [×10⁻⁶ cm/s]	INH [16] [µM]	logD [17]	IC50 [29] [µM]	further results
Cc1onc(C(=O)N2[C@@H]3CC[C@H]2C[C@@H](Nc2cc(=O)n(C)c4nccnc24)C3)c1C	6.2 (≈ 2.53 µg/mL)	> 30	> 30	> 30	0.183	20	0.05	132 (≈ 53.9 µg/mL)	> 50	> 30	100	21	307 (≈ 125 µg/mL)	> 33	33	> 30	1.8		
Cc1onc(C(=O)N2CCC(Nc3cc(=O)n(C)c4cc(F)c(F)cc34)CC2)c1C	0.78 (≈ 0.325 µg/mL)	> 30	> 30	> 30	0.038	17	0.05	28 (≈ 11.7 µg/mL)	> 16	> 30	49	21	91 (≈ 37.9 µg/mL)		22	> 30	2.3	8	IC50 [18]: 7.02 µM; Activity [19]: inactive; Activity [20]: inactive; MIC [21]: 100 µM (≈ 41.6 µg/mL); Activity [22]: inactive; Activity [23]: inactive; Activity [24]: inactive; Activity [25]: inactive; Activity [26]: inactive; Activity [27]: inactive; Activity [28]: inactive; fold change (FC) [30]: 165; Activity [31]: inactive; Activity [32]: inactive; Activity [33]: inactive; Activity [34]: inactive
Cn1ncc(C(=O)N2[C@@H]3CC[C@H]2C[C@@H](Nc2n[nH]c4ccc(F)cc24)C3)c1Cl	6.25 (≈ 2.52 µg/mL)	> 30	> 30	> 30	0.12	9	0.08	> 1000	> 50	> 30	4	31		> 33	20	> 30	1.9	8	

Source: ChEMBL document CHEMBL3286182, “4-aminoquinolone piperidine amides: noncovalent inhibitors of DprE1 with long residence time and potent antimycobacterial activity” (J Med Chem, 2014)
